The source made the active and inactive calls.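 Rule for the calls: active = IC50 at or below 10 µM; inactive = the rest.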

As usually defined, the IC50 is the midpoint of a concentration-inhibition curve.

For the assay, the system named is HeLa UbG76V-GFP reporter turnover, GFP imaging. Description: blockers of UbG76V-GFP proteasomal turnover – imaging, human cell line, second optimization round, SAR follow-up (AID 488830). Put shortly:
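Buffer or medium: Chase medium with 2.5% FBS plus cycloheximide (50 µg/mL) | Material: UbG76V-GFP reporter HeLa cells | Detection: GFP fluorescence imaging, mean per-cell intensity over ~500 cells | Times: 1 h MG132 pre-treatment, then compound chase imaged 70–170 min | Read-out: IC50 from % remaining degradation rate constant | Also added: 4 µM MG132 reporter-loading pre-treatment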
On to `Clc1cccc(CNc2nc(Cl)nc3ccccc23)c1`, for which the IC50 was 18 µM (inactive).
Take `Brc1cccc2c(NCc3ccccc3)nc(NCc3ccccc3)nc12`: the IC50 is > 30 µM (inactive).
Take `c1ccc(CNc2nc(N3CCCc4ccccc43)nc3ccccc23)cc1`: the IC50 is 10 µM (inactive).
In the case of `COc1c(F)cccc1Nc1nc(NCc2ccccc2)c2ccccc2n1`, the IC50 is 12 µM (inactive).
For the molecule `Clc1cccc(Nc2nc(NCc3ccc(Br)cc3)c3ccccc3n2)c1`, the IC50 is 10 µM (inactive).
The result for `Cc1c(Cl)cccc1Nc1nc(NCc2ccccc2)c2ccccc2n1` reads 5.5 µM.
On to `Cc1ccc(CNc2nc(Cl)nc3ccccc23)cc1`, for which the IC50 was > 25 µM (inactive).
The result for `COc1ccc(F)cc1Nc1nc(NCc2ccccc2)c2ccccc2n1` reads 9.3 µM.
For `FC(F)(F)c1ccc2c(NCc3ccccc3)nc(NCc3ccccc3)nc2c1`, the IC50 was 19 µM (inactive).
In the case of `COc1cc2nc(NCc3ccccc3)nc(NCc3ccccc3)c2cc1OC`, the IC50 is 8.8 µM.
As for `Cc1ccc2c(NCc3ccccc3)nc(NCc3ccccc3)nc2c1`, the IC50 is 6.1 µM.
As to `Clc1cccc(Nc2nc(Nc3ccccc3)c3ccccc3n2)c1`, the IC50 is 12 µM (inactive).
Consider `COc1ccc(Nc2nc(Nc3ccc(OC)cc3)c3ccccc3n2)cc1`, for which the IC50 is 23 µM (inactive).
Regarding `COc1c(Cl)cccc1Nc1nc(NCc2ccccc2)c2ccccc2n1`, the half-inhibitory concentration (IC50) was 6.3 µM.
As for `Cc1ccc(Cl)cc1Nc1nc(NCc2ccccc2)c2ccccc2n1`, the IC50 is 7 µM.
For `Fc1cccc2c(NCc3ccccc3)nc(NCc3ccccc3)nc12`, the IC50 was 18 µM (inactive).
Regarding `Clc1nc(NCc2ccccc2Br)c2ccccc2n1`, the IC50 is 13 µM (inactive).
Take `Fc1cccc2nc(NCc3ccccc3)nc(NCc3ccccc3)c12`: the IC50 is 13 µM (inactive).
As for `Clc1nc(NCc2cccc(Br)c2)c2ccccc2n1`, the IC50 is 19 µM (inactive).
In the case of `O=C(C1CCCN(S(=O)(=O)c2cnc[nH]2)C1)N(CCc1ccccc1)Cc1ccccc1` (stereo unspecified), the IC50 was 12 µM (inactive).
For the molecule `Clc1cccc2nc(NCc3ccccc3)nc(NCc3ccccc3)c12`, the IC50 was 16 µM (inactive).
On to `Cc1ccc(C2=[N+]([O-])C3(CCCCC/C3=N\O)N(O)C2(C)C)o1` (stereo unspecified), for which the IC50 is > 25 µM (inactive).
Under `COc1cccc2c(NCc3ccccc3)nc(NCc3ccccc3)nc12` stands 10 µM (inactive).
On to `CC(C)(C)NC(=O)Nc1ccc2nccnc2c1`, for which the IC50 is > 25 µM (inactive).
Turning to `c1ccc(CNc2nc(N3CCNc4ccccc43)nc3ccccc23)cc1`, the IC50 is 6.3 µM.
On to `COc1ccccc1CNc1nc(Nc2cccc(Cl)c2)nc2ccccc12`, for which the IC50 is 11 µM (inactive).
On to `COc1ccc2nc(NCc3ccccc3)nc(NCc3ccccc3)c2c1`, for which the half-inhibitory concentration (IC50) is 8.6 µM.
In the case of `Clc1nc(NCc2ccc(Br)cc2)c2ccccc2n1`, the IC50 is 15 µM (inactive).
On to `Cc1cccc(CNc2nc(Cl)nc3ccccc23)c1`, for which the IC50 is 22 µM (inactive).
Under `Fc1ccc(CNc2nc(Cl)nc3ccccc23)cc1` stands 21 µM (inactive).
As for `O=[N+]([O-])c1cccc(Nc2nc(NCc3ccccc3)c3ccccc3n2)c1`, the IC50 was 19 µM (inactive).
For `COc1cccc(CNc2nc(Nc3cccc(Cl)c3)nc3ccccc23)c1`, the IC50 is 9.9 µM.
Consider `Fc1ccccc1CNc1nc(Cl)nc2ccccc12`, for which the IC50 was 15 µM (inactive).
Take `Fc1ccc(CNc2nc(Nc3cccc(Cl)c3)nc3ccccc23)cc1`: the IC50 was 5.7 µM.
Turning to `Cc1ccc(Nc2nc(Nc3ccc(C)cc3)c3ccccc3n2)cc1`, the IC50 was 21 µM (inactive).
For the molecule `COc1ccc(Nc2nc(Nc3cccc(Cl)c3)nc3ccccc23)cc1`, the IC50 was 13 µM (inactive).
Take `Clc1cccc(Nc2nc(NCc3ccccc3Br)c3ccccc3n2)c1`: the IC50 was 12 µM (inactive).
With `Cc1ccc(F)cc1Nc1nc(NCc2ccccc2)c2ccccc2n1`, the half-inhibitory concentration (IC50) is 5 µM.
For `Cc1ccccc1CNc1nc(Cl)nc2ccccc12`, the IC50 is > 25 µM (inactive).
`Cc1cc(F)cc(Nc2nc(NCc3ccccc3)c3ccccc3n2)c1`: the 50% inhibitory concentration (IC50) is 5.4 µM.
Regarding `Fc1ccc2nc(NCc3ccccc3)nc(NCc3ccccc3)c2c1`, the IC50 was 8.2 µM.
For the molecule `CN1CCN(S(=O)(=O)c2ccc(NC(=O)c3cccc(S(=O)(=O)N4CCCC4)c3)cc2)CC1`, the IC50 is > 25 µM (inactive).
`O=C(NCc1ccco1)c1cc(S(=O)(=O)N2CCOCC2)ccc1Cl`: the IC50 is > 25 µM (inactive).
On to `COc1ccc(Nc2nc(NCc3ccccc3)c3ccccc3n2)cc1F`, for which the IC50 is 4.7 µM.
On to `Clc1ccc2c(NCc3ccccc3)nc(NCc3ccccc3)nc2c1`, for which the IC50 is 6.3 µM.
On to `COc1ccccc1CNc1nc(Cl)nc2ccccc12`, for which the IC50 was 19 µM (inactive).
As to `FC(F)(F)c1cccc(Nc2nc(NCc3ccccc3)c3ccccc3n2)c1`, the IC50 is 21 µM (inactive).
Turning to `Fc1ccc2c(NCc3ccccc3)nc(NCc3ccccc3)nc2c1`, the IC50 was 6.1 µM.
Take `Cc1cccc(CNc2nc(Nc3cccc(Cl)c3)nc3ccccc23)c1`: the IC50 is 9.7 µM.
For the molecule `Clc1ccc(CNc2nc(Nc3cccc(Cl)c3)nc3ccccc23)cc1`, the IC50 is 7.6 µM.
In the case of `Clc1nc(NCc2ccccc2Cl)c2ccccc2n1`, the IC50 is 11 µM (inactive).
Turning to `Fc1ccccc1CNc1nc(Nc2cccc(Cl)c2)nc2ccccc12`, the IC50 is 7.8 µM.
On to `Clc1cccc(Nc2nc(NCc3cccc(Br)c3)c3ccccc3n2)c1`, for which the concentration for half-maximal inhibition (IC50) was 9.9 µM.
Take `N#Cc1ccc2c(NCc3ccccc3)nc(NCc3ccccc3)nc2c1`: the IC50 is 21 µM (inactive).
For `CCOC(=O)NC(NC(=O)OCC)C(=O)c1ccc(F)cc1`, the IC50 is > 25 µM (inactive).
Consider `Clc1cccc(CNc2nc(Nc3cccc(Cl)c3)nc3ccccc23)c1`, for which the IC50 is 15 µM (inactive).
Consider `Clc1ccc(CNc2nc(Cl)nc3ccccc23)cc1`, for which the IC50 was 14 µM (inactive).
As for `Cc1ccc(Nc2nc(NCc3ccccc3)c3ccccc3n2)cc1F`, the IC50 was 5.2 µM.
`CC(=O)Nc1ccc(NC(=O)c2ccccc2F)cc1`: the IC50 was > 25 µM (inactive).
As to `Cc1c(F)cccc1Nc1nc(NCc2ccccc2)c2ccccc2n1`, the IC50 is 3.7 µM.
For the molecule `CC1(C)N(O)CC(c2cccs2)=[N+]1[O-]`, the IC50 was > 25 µM (inactive).
`O=S(=O)(NC1CCCCC1)c1ccc(Br)cc1`: the IC50 was > 30 µM (inactive).
`Brc1ccc2c(NCc3ccccc3)nc(NCc3ccccc3)nc2c1`: the IC50 was 10 µM (inactive).
Turning to `Fc1ccccc1-c1nc(NCc2ccccc2)c2ccccc2n1`, the IC50 is 8 µM.
With `c1ccc(Nc2nc(Nc3ccccc3)c3ccccc3n2)cc1`, the half-inhibitory concentration (IC50) was 7.2 µM.
Under `Clc1ccc2nc(NCc3ccccc3)nc(NCc3ccccc3)c2c1` stands 6.6 µM; under `O=C1C(C=NCC2CCCO2)=C(O)c2ccccc21` (stereo unspecified), > 25 µM (inactive).
`Fc1cccc(CNc2nc(Cl)nc3ccccc23)c1`: the IC50 was 20 µM (inactive).
Turning to `c1ccc(CNc2nc(N3CCOc4ccccc43)nc3ccccc23)cc1`, the IC50 was 7 µM.
In the case of `c1ccc(CNc2nc(N3CCc4ccccc43)nc3ccccc23)cc1`, the IC50 was 11 µM (inactive).
Turning to `COc1cccc(CNc2nc(Cl)nc3ccccc23)c1`, the IC50 was 13 µM (inactive).
Regarding `COc1ccc(CNc2nc(Nc3cccc(Cl)c3)nc3ccccc23)cc1`, the IC50 is 11 µM (inactive).
Under `COc1ccc(CNc2nc(Cl)nc3ccccc23)cc1` stands 18 µM (inactive); under `Clc1cccc(Nc2nc(NCc3ccccc3Cl)c3ccccc3n2)c1`, 18 µM (inactive).
The result for `Cc1ccc(CNc2nc(Nc3cccc(Cl)c3)nc3ccccc23)cc1` reads 12 µM (inactive); that for `Cc1ccc(Nc2nc(Nc3cccc(Cl)c3)nc3ccccc23)cc1`, > 30 µM (inactive); that for `COc1ccc(Cl)cc1Nc1nc(NCc2ccccc2)c2ccccc2n1`, 16 µM (inactive).
In the case of `CC(C)Sc1oc(-c2ccco2)nc1S(=O)(=O)c1ccc(F)cc1`, the IC50 is 28 µM (inactive).
The result for `Clc1ccc(Nc2nc(Nc3cccc(Cl)c3)nc3ccccc23)cc1` reads 21 µM (inactive).
Consider `Fc1cccc(CNc2nc(Nc3cccc(Cl)c3)nc3ccccc23)c1`, for which the IC50 was 6.3 µM.
The result for `CC(C)n1c2ccccc2c2nnc(SCC(=O)OCN3C(=O)c4ccccc4C3=O)nc21` reads 20 µM (inactive).

(Values after PubChem BioAssay AID488830 (Molecular Libraries Program, Specialized Chemistry Center, …, 2010).)
